Bioassay records deposited in PubChem by several laboratories.
This is a sample that favours compounds with a hit; in the whole collection about 9.8% have one here.
L major viab = Leishmania major promastigote growth inhibition, primary screen; Leishmania major promastigotes, resazurin fluorescence viability; inhibition, % at 10 µM; 200,000 tested, 9% active; in the data active = inhibition above about 50%;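 also: promastigotes grown with compound for 44 hours at 28 °C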
WT yeast gro inh = growth inhibition of WT strain, primary screen, mitochondrial fusion inhibitor project, WT and mutant strains, chemical genetic; mitochondrial fusion phenotypic screen; inhibition, % at 10 µM; AID 1362, 2008; 190,000 tested, 2.1% active; in the data active = inhibition above about 58%; tested in S. cerevisiae
Calpain2 inh = inhibitors of pig calpain II, primary screen, biochemical, fluorogenic peptide substrate, 1536-well; 220,000 tested, 0.37% active; purified calpain II, 30 min; inhibition, % at 16 µM;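 active = inhibition above about 50%, limit read from the data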
PMI act = activators of human PMI, primary screen, biochemical, fluorescence intensity, near-Km mannose 6-phosphate. purified human PMI, coupled resazurin fluorescence, 20 min; stronger effect = higher value; 1 = vehicle control, 0 substrate-free wells. activation factor at 20 µM. 190,000 tested, 0.005% active;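 active = activation factor of 2 or more at 20 µM, relative to plate controls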
PMI act hi M6P = human PMI activators, high substrate, primary screen, biochemical, fluorescence intensity, near-saturating mannose 6-phosphate | 190,000 tested, 0.34% active | activation factor at 20 µM | coupled PMI enzyme assay, resazurin fluorescence, 20 min; stronger effect = higher value; 1 = untreated enzyme, 0 = substrate-free blank | Mannose-6-phosphate isomerase (Homo sapiens), P34949;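 active = activation factor of 2 or more at 20 µM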
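Test system: Human PMI in coupled enzyme assay | Input: 15 ng/mL PMI | Medium: HEPES-buffered pH 7.4 with magnesium and detergent | Compound: One concentration, 20 µM, in 1% DMSO | Incubation: Enzyme reaction with compound 20 min at room temperature | Detection: Diaphorase-driven resazurin-to-resorufin fluorescence, excitation 544, emission 590 nm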
Rad51 HR inh = human RAD51 strand exchange inhibitors, primary screen, biochemical, fluorescence; hRad51 DNA strand exchange, fluorescence dequenching; inhibition, % at 10 µM; 200,000 tested, 0.085% active; AID 1385, 2008;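 active = inhibition above 40% at the single screening dose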;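 also: 0% = DMSO control wells and 100% = blanks with heterologous ssDNA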
Target sequence (Q06609 whole entry, looked up): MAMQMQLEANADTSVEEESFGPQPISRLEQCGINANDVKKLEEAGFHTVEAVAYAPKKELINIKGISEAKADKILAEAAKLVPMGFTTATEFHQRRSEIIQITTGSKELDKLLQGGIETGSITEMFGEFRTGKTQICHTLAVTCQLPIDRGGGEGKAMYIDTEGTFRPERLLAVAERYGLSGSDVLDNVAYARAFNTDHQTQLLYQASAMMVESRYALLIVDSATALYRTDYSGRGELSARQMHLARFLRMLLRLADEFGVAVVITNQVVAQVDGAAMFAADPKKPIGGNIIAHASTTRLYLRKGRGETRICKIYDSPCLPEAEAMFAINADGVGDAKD
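Test system – preformed human Rad51 ssDNA filaments · Reagent – Donor/quencher-labelled 47-bp dsDNA substrate · Incubation – 37 °C 15-min filament assembly, 30-min compound preincubation, 15-min exchange · Signal – FRET fluorescence dequenching, excitation 485 nm, emission 520 nm · Read-out – percent inhibition from fluorescence, normalised to plate control and blank means · Benchmarks – plate control and blank wells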
An asterisk follows results filed as active; / = no result shown.

SMILES	L major viab	WT yeast gro inh	Calpain2 inh	PMI act	PMI act hi M6P	Rad51 HR inh
CN1CCN(C(=S)c2ccc([N+](=O)[O-])cc2)CC1	66*	-6	0	0.8	1	-2
O=C(c1ccc(Cl)cc1)N1CCC(c2nc(-c3cccs3)no2)CC1	87*	2	0	1.1	1.1	0
CC(CC(=O)O)CC(=O)Nc1nncs1 (centres undefined)	/	/	2	/	/	12
CSc1nc2ccc3nc(NC(=O)C4COc5ccccc5O4)sc3c2s1 (centres undefined)	78*	6	-98	0.8	0.8	-1
CCOc1cc(OCC)nc(S(C)(=O)=O)n1	8	-22	-4	1.1	1.1	-22
CCOC(=O)c1cc(C)n(-c2ccc(Cl)cc2)c1C	/	/	18	/	/	0
COc1ccc2c(c1)CCC(C)N2S(=O)(=O)c1ccc(C2CNC(=O)C2)cc1 (centres undefined)	95*	3	25	1	1.1	-3
Cc1nn(Cc2ccccc2)c(C)c1NC(=O)c1cc2nc(-c3ccco3)cc(C(F)(F)F)n2n1	21	-14	-181	0.9	1	-2
COc1ccccc1CN(Cc1ccco1)S(=O)(=O)c1ccc(-n2cnnn2)c(OC)c1	73*	26	13	0.9	1	7
O=C(/C=C/c1ccccc1)N1c2ccccc2Sc2ccc(C(F)(F)F)cc21	97*	28	41	0.9	1.1	-2
Cc1onc(-c2c(Cl)cccc2Cl)c1C(=O)c1ccccc1	/	/	11	/	/	10
COC(=O)c1ccc(OC(=O)c2cccnc2)cc1	-10	-6	-12	1.1	1.1	/
CCN(CC)C(=O)/C(=C/c1cccc([N+](=O)[O-])c1)NC(=O)c1ccco1	0	-10	-10	1	1	8
CCOc1ccc(C(=O)N2CCN(Cc3ccccc3)CC2)cc1	-3	15	20	1.1	1.1	-2
CCOC(=O)N1CCN(C(=O)CSc2ccc3nnc(CCNC(=O)c4ccc(OC)cc4)n3n2)CC1	-6	-15	16	1	0.9	8
COc1ccccc1N1CC(C)(C)C(=O)N(C(=O)c2c(F)cccc2Cl)C1=S	/	/	-4	/	/	4
COc1ccc(NS(=O)(=O)c2ccc3nc(COc4cccc5ccccc45)[nH]c3c2)cc1	95*	6	-85	1	0.9	6
O=C(CN1c2ccccc2Sc2ccccc21)NNC(=O)Nc1cccc(Cl)c1	/	/	-10	/	/	5
CCC(NC(=O)CCl)c1ccc(C)cc1 (centres undefined)	-4	-6	5	1.1	1	-103
COc1ccc(C2(O)CCN(C(=O)Cc3cccnc3)CC2)cc1	-6	0	1	0.9	0.9	-3
CCN1C(=O)/C(=C\c2cn(-c3ccccc3)nc2-c2cccnc2)SC1=S	24	-4	51*	0.9	0.8	2
Cc1ccc(SCC(=O)N2CCOCC2)cc1	-6	-3	-8	1.1	1.1	1
COC(=O)c1ccc(Cl)c(NS(=O)(=O)c2ccc3c(c2)OCCO3)c1	80*	22	-20	0.9	0.9	4
COc1ccc(/C=N/NC(=O)c2c(-c3ccccc3)noc2C)cc1	5	-13	7	1.1	1.2	/
Cc1nn(C)c(C)c1/C=C/C(=O)c1ccccc1	22	6	-20	1	1	4
SMILES	L major viab	WT yeast gro inh	Calpain2 inh	PMI act	PMI act hi M6P	Rad51 HR inh
Cc1cccc(C)c1NC(=S)NC(=O)CCc1ccccc1	93*	-1	1	0.9	1	-5
Cc1ccc(Nc2c([N+](=O)[O-])cc(C(=O)N3CC(=O)Nc4ccccc43)cc2[N+](=O)[O-])c(C)c1	88*	-1	-38	0.9	1	-7
COc1ccccc1C(=O)NCCCNc1ccc([N+](=O)[O-])cc1	0	-8	9	0.9	1	-1
CC(Sc1ccsc1[N+](=O)[O-])C(=O)NCc1ccco1 (centres undefined)	30	-1	-52	1.1	1	-5
C=CCC(CC=C)(NC(=O)c1ccccc1C(=O)O)c1ccccc1	27	-11	-8	0.9	1	1
COc1ccc(CNc2cc(NCCCO)c([N+](=O)[O-])c3nonc23)cc1	67*	6	41	0.5	0.4	5
c1ccc(N2CCN(c3nc(NCc4ccco4)c4ccccc4n3)CC2)cc1	98*	-8	-33	1.1	1.3	-5
Cc1cc(/C=C2/SC(=S)N(c3cccc(C(F)(F)F)c3)C2=O)c(C)n1-c1cccnc1	80*	/	/	/	/	-76
Cn1cccc1/C=C1\SC(=O)N(c2ccccc2)C1=O	-9	7	-64	0.9	0.9	-84
CCCCCCCCCCCC(=O)NC1CCS(=O)(=O)C1 (centres undefined)	7	18	-11	1.1	1	3
S=c1nc(SCc2ccccc2)[nH]c2ccccc12	2	62*	-15	0.9	0.9	-3
Cc1cc(Cl)c(OCCCN2CCCCC2)c(Br)c1	97*	8	-3	1.1	1.1	/
CCN(CC)c1ccc(NC(=O)Nc2ccccc2C(F)(F)F)cc1	0	63*	8	0.8	0.5	-5
O=S(=O)(c1ccccc1)N1CCN=C1SCc1ccc(Cl)c(Cl)c1	51*	53	13	0.9	1	2
Cc1ccc(S(=O)(=O)Nc2cccc(C(=O)Nc3cc(C)ccn3)c2)cc1	19	10	3	1	1	-1
CCN(CC)S(=O)(=O)c1cccc(C(=O)NC(Cc2c[nH]c3ccccc23)c2nnc3n2CCC3)c1 (centres undefined)	63*	1	-1	1	1	7
Cc1cccc2sc(N(CCCN(C)C)C(=O)c3cc4ccccc4oc3=O)nc12	10	1	-8	0.9	0.9	-2
CC(CCc1ccccc1)NC(=O)CN1CCSc2ccccc21 (centres undefined)	16	1	29	0.9	0.9	/
CCc1ccccc1NC(=O)CCc1nc(-c2cccs2)no1	-1	19	12	1	1	2
NCCCNC(=O)c1ccc(/C=N/O)nc1	0	1	-12	1	1.1	12
COC(=O)c1sc(SC)c(-c2ccon2)c1C	/	/	26	/	/	-26
N#Cc1ccc(-c2cccnc2)nc1SCc1ccc(Cl)c(Cl)c1	8	75*	4	0.8	0.9	2
CC(C)c1nc2sc3c(SCC(N)=O)ncnc3c2c2c1CCC2	/	/	-17	/	/	/
